Experimental findings from PubChem BioAssay are described below.

The source made the active and inactive calls.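 How the source made its calls, unless noted: active means fluorescence slope higher than the sample average by over 3 SD (cut at about -0.22 in these data, passing the limit was not always enough); inactive means the rest.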

A short description of test [1]: inhibitors of TNFa-induced NFkB p65 translocation, primary screen, imaging, HUVEC, MLSMR starter and 10KST1 sets (AID 438;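 active means inhibition above 20% together with a positive visual image hit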;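 further: compound added about 3h40 before a 20 min TNFalpha stimulation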;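 on inhibition: signal is the nuclear over cytoplasmic p65 intensity ratio per well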). Conditions: HUVEC TNFa-induced p65 nuclear translocation; cell count: measured here: nuclei count (cytotoxicity indicator), at 2.08 µM; inhibition: at 2 µM, stronger effect = higher value, 0% TNFa-plus-vehicle, 100% no-TNFa wells.
Test [2] can be described thus: endothelial E-selectin expression blockers – imaging, HUVEC, immunofluorescence, MLSMR starter and 10KST1 sets, primary screen (AID 487;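 active means visually confirmed hit in the image check and inhibition above 20%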;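 on inhibition: signal is fraction of cell area covered by stained E-selectin grains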;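 on nuclei count: 100% = median nuclei count of all wells on the same plate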). To be noted: HUVEC TNFalpha-induced E-selectin immunofluorescence imaging, at 2 µM; inhibition: stronger effect = higher value; nuclei count: measured here: cell number, toxicity.
Test [3] in a line: Primary imaging screen for DUSP6 inhibitors that restore phospho-Erk in transfected HeLa cells, chemical complementation (AID 609;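 active means compounds giving at least 50% inhibition in the cell-based MKP-3 phosphatase rescue imaging test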;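 on inhibition: phospho-Erk level distribution per well compared with pooled transfected vehicle control wells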). To be noted: HeLa MKP-3 transfected, phospho-Erk imaging KS statistic, at 10 µM, cells stimulated with TPA for 15 min.
The target in test [4] is Dual specificity protein phosphatase 6 (Homo sapiens) (UniProt Q16828). The description is as above. To be noted: HeLa MKP-3 transfected, phospho-Erk imaging KS statistic; at 10 µM; stronger effect = higher value; cells stimulated with TPA for 15 min.
Test [5] has as its target Voltage-gated potassium channel subunit beta-2 (Rattus norvegicus) (UniProt P62483). The test can be described thus: inhibitors of rat Kvbeta2 reductase activity – biochemical, NADPH fluorescence, primary screen (AID 622).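 Further: slope of raw intensity against log time taken from 70 to 1610 s.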 Conditions: recombinant KvBeta, 4-cyanobenzaldehyde reduction, at 10 µM, stronger effect = higher value.
For test [6] the target is unchanged. Kind of test: enhancers of rat Kvbeta2 NADPH turnover – biochemical, NADPH fluorescence, primary screen (AID 623;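 active means NADPH fluorescence slope more negative than the mean of all samples by about 3 SD, 99.7% confidence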;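 further: fluorescence intensity change per second fitted from 20 to 320 s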). To be noted: Recombinant KvBeta, NADPH fluorescence decrease slope, 10 min; at 10 µM; stronger effect = lower value.
Test [7] has as its target Muscarinic acetylcholine receptor M4 (Homo sapiens) (UniProt P08173). The test can be described thus: M4-linked GIRK flux change, two-sided – cell-based, HEK293 M4/GIRK, thallium flux, BTC-AM, M4 allosteric agonist project, primary screen (AID 625;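 active means fluorescence slope after compound addition differing from the mean of all tested samples at 99.7% confidence, mostly higher but some lower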;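 further: thallium influx through GIRK channels coupled to M4 in HEK293 cells with BTC-AM dye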). To be noted: at 10 µM, actives lie on both sides. The method, boiled down:
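Assay system: HEK293 cells with M4 receptor and GIRK channels / Controls: carbachol and DMSO controls / Schedule: 1 h dye loading, 2 min kinetic read / Technique: kinetic fluorescence with BTC-AM dye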

The nature of test [8]: inhibitors of larval lipid processing in zebrafish, primary screen, whole organism, PED6 fluorescence, gall bladder and intestine (AID 686;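 active means a full or partial loss of lipid-probe fluorescence in the fish gall bladder, intestine or both, judged by eye; inactive means no fluorescence loss, or compound toxic to the fish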;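 further: larvae 5 to 7 days old with five fish per well; signal comes from phospholipase A2 cleavage of quenched PED6 carried via bile; overnight exposure to compound and PED6 before scoring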). To be noted: Zebrafish larvae PED6 lipid processing, fluorescence scoring; screened at 20 µM (by protocol). The method, boiled down:
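Doses: 20 µM single dose. Test system: live zebrafish larvae aged 5-7 days, whole organism. Quantity: five larvae per well. Measured by: By-eye fluorescence microscopy. Reagent: ingested quenched lipid PED6 at 100 nM. Read-out: visual per-well fluorescence inhibition score. Times: overnight exposure of larvae to compound plus PED6.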

The nature of test [9]: loss of swimming-algae plug formation – whole organism, Chlamydomonas reinhardtii, WT vs cilia-less mutant, absorbance, 96-well, primary screen (AID 463189;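 active means inhibition at or above 50% relative to wild type and mutant plate controls; inactive means inhibition below 50%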;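 further: 0% = wild type cc124 cells in DMSO and 100% = ciliumless bld1 mutant cells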). Conditions: Chlamydomonas reinhardtii gravitaxis, OD600 absorbance, 2 days; at 10 µM; stronger effect = higher value.
[10] abbreviates: measured here: cell density z-score.
The mark [11] stands for this setting: measured here: nuclear c-Myc green intensity z-score.
Where [12] appears, read: measured here: nuclear pErk red intensity z-score, stronger effect = higher value.

Dual specificity protein phosphatase 6 (Homo sapiens), sequence (Q16828 whole entry, looked up): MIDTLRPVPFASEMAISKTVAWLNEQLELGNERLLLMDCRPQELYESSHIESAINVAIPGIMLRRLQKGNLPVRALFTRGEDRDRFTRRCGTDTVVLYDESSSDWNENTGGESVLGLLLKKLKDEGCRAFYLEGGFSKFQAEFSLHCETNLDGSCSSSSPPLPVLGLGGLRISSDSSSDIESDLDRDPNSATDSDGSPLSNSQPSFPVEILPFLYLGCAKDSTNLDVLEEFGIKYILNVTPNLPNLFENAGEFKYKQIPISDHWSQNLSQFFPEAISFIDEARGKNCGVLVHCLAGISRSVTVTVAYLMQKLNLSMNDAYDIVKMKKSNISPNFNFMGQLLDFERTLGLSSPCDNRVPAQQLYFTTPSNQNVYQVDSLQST
Muscarinic acetylcholine receptor M4 (Homo sapiens), sequence (P08173 whole entry, looked up): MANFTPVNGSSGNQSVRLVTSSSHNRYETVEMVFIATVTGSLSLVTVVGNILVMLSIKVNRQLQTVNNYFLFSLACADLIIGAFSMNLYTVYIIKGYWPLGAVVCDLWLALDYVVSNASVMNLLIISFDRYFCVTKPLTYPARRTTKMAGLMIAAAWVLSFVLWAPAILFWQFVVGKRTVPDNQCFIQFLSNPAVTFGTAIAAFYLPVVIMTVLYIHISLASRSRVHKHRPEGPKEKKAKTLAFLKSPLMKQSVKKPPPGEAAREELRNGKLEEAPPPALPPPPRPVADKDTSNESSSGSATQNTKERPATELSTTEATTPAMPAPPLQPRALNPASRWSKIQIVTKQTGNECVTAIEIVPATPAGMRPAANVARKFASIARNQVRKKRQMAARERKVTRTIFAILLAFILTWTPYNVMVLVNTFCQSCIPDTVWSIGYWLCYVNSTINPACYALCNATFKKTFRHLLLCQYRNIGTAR
Voltage-gated potassium channel subunit beta-2 (Rattus norvegicus), sequence (P62483 whole entry, looked up): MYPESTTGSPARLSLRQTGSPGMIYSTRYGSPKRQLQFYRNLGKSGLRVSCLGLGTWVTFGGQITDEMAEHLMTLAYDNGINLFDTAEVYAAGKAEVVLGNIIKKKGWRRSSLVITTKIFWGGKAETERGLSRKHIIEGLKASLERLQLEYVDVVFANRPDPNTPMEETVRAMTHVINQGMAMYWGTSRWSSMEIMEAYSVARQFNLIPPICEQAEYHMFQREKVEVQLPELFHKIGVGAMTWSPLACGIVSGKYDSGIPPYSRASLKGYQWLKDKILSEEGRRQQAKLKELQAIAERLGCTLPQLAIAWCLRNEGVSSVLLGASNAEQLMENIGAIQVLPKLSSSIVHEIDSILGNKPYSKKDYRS

For the compound `CCOC(=O)c1[nH]c2ccc(OC)cc2c1NC(=O)CCN1CCCC(C)C1` (centres undefined), in [1], the cell count came to 521. Also, the inhibition in test [1] is -0.1% (inactive); in test [2], 9.9% (inactive); in test [4], 11.4% (inactive); in [9] it was 28.8% (inactive). The compound further had a nuclei count in test [2] of 100%. Besides, the z-score in test [3] (setting [10]) was -0.422; in test [3] (setting [11]), -0.411; in [3] (setting [12]), -1.15. The fluorescence slope in [5] is -0.351 (inactive); in test [7] it was 0.00513 (inactive). Besides, in [6], the NADPH fluorescence slope was -1.8e-05 (inactive). In test [8], the outcome was inactive.

Regarding `N#CC(C#N)C(c1ccsc1)c1c(-c2ccccc2)[nH][nH]c1=O` (centres undefined), in [1], the cell count came to 712. Also, the inhibition in test [1] is -0.5% (inactive); in test [2], -88.8% (inactive); in test [4], -4.27% (inactive); in test [9] it was 3.19% (inactive). In [2], the nuclei count was 169%. In addition, the values for the z-score in test [3] (setting [10]), in test [3] (setting [11]) and in test [3] (setting [12]) were 0.118, -0.0424 and 0.886, respectively. For the same compound, the fluorescence slope was -0.495 (inactive) in test [5] and 0.00622 (inactive) in test [7]. In addition, in test [6], the NADPH fluorescence slope is -6.9e-05 (inactive). Moreover, the result in [8] was inactive.

For `Cc1cc(C)nc(N(C#N)CN2C(=O)c3ccccc3C2=O)n1`, in test [1], the cell count came out at 629. Also, the inhibition in test [1] was 6.2% (inactive); in test [2], 26.6% (inactive); in [4] it was -9.53% (inactive); in test [9], 30.7% (inactive). Moreover, in test [2], the nuclei count was determined as 107%. Besides, the z-score in [3] (setting [10]) was -0.879; in test [3] (setting [11]), 0.404; in test [3] (setting [12]) it was -0.916. Moreover, the fluorescence slope was -0.523 (inactive) in test [5] and 0.00446 (inactive) in test [7]. In test [6], the NADPH fluorescence slope is -3.9e-05 (inactive). For the same compound, the compound was classed as inactive in test [8].

As to `Cc1ccc(OCC(O)CNS(=O)(=O)c2ccccc2C(=O)O)cc1` (centres undefined), the cell count in test [1] was 625. Further, the inhibition in [1] was -11.3% (inactive); in [2] it was -18.3% (inactive); in test [4], 21.4% (inactive); in [9], -7.23% (inactive). The compound also showed a nuclei count in test [2] of 152%. Further, the z-score in test [3] (setting [10]) is 0.248; in test [3] (setting [11]), 0.991; in [3] (setting [12]) it was -0.853. Besides, the fluorescence slope was -0.412 (inactive) in [5] and 0.00639 (inactive) in test [7]. In test [6], the NADPH fluorescence slope is -2.6e-05 (inactive). Further, the outcome in test [8] was inactive.

In the case of `C=CCOc1ccc(/C(O)=C2\C(=O)C(=O)N(CCN(C)C)C2c2cccs2)cc1` (centres undefined), the cell count in test [1] stood at 642. Besides, the inhibition is 2.8% (inactive) in [1], -0.3% (inactive) in [2], 12.8% (inactive) in [4] and 10.2% (inactive) in [9]. In [2], this compound registered a nuclei count of 181%. For the same compound, the z-score in [3] (setting [10]) came to 0.295; in [3] (setting [11]), 1.17; in test [3] (setting [12]) it was 0.318. The results for the fluorescence slope in [5] and in test [7] were -0.469 (inactive) and 0.00599 (inactive), respectively. For the same compound, the NADPH fluorescence slope in [6] is -6.6e-05 (inactive). Moreover, in test [8], the compound was called inactive.

`O=C(O)CCCC(=O)N1CCN(C(c2ccccc2)c2ccccc2)CC1`: the cell count in test [1] is 593. The inhibition in test [1] is 2% (inactive); in test [2] it was 16.4% (inactive); in [4], -9.53% (inactive); in test [9] it was -16% (inactive). This compound came in with a nuclei count in test [2] of 93.4%. For the same compound, the z-score in [3] (setting [10]) is 0.508; in test [3] (setting [11]), 0.369; in test [3] (setting [12]) it was -2.19. The fluorescence slope is -0.501 (inactive) in test [5] and 0.00548 (inactive) in [7]. Also, the NADPH fluorescence slope in test [6] was -2.2e-05 (inactive). The call in [8] was inactive.

Consider `CCN(CC)CCN1C(=O)C(=O)/C(=C(/O)c2c(C)[nH]c(C(=O)OC)c2C)C1c1ccc(OC)cc1` (centres undefined), for which the cell count in test [1] was found to be 733. For the same compound, the inhibition was -1.5% (inactive) in test [1], -75.7% (inactive) in [2], 0.671% (inactive) in test [4] and 18.4% (inactive) in test [9]. Besides, the nuclei count in [2] was 194%. Also, the z-score was -0.146 in test [3] (setting [10]), -0.0149 in test [3] (setting [11]) and 0.967 in test [3] (setting [12]). Moreover, the fluorescence slope in test [5] was -0.449 (inactive); in [7], 0.00528 (inactive). Further, the NADPH fluorescence slope in [6] is -4e-05 (inactive). Moreover, the outcome in [8] was inactive.

Regarding `CN(C)CCCN(CCCNC(=O)/C=N/O)Cc1ccccc1`, the cell count in [1] was 652. Also, the inhibition in test [1] is -10.5% (inactive); in test [2] it was -38% (inactive); in [4], -2.09% (inactive); in test [9], 8.7% (inactive). The nuclei count in test [2] turned out to be 181%. Moreover, the figures for the z-score in [3] (setting [10]), in test [3] (setting [11]) and in test [3] (setting [12]) were -1.02, -0.157 and 0.798, respectively. In addition, the figures for the fluorescence slope in test [5] and in test [7] were -0.495 (inactive) and 0.00839 (inactive), respectively. The NADPH fluorescence slope in test [6] was -5.8e-05 (inactive). For the same compound, the result in test [8] was inactive.

As for `CCNC(=O)c1cc2c(=O)n3cccc(C)c3nc2n(CCc2ccccc2)c1=N`, in test [1], the cell count is 643. The inhibition in [1] was 8.2% (inactive); in test [2], -7.9% (inactive); in test [4], 14.7% (inactive); in test [9], 70.9% (active). In test [2], this compound yielded a nuclei count of 106%. Besides, the results for the z-score in [3] (setting [10]), in [3] (setting [11]) and in test [3] (setting [12]) were -0.692, 0.0237 and -0.676, respectively. Besides, the fluorescence slope was -0.0428 (inactive) in test [5] and 0.00034 (inactive) in [7]. For the same compound, the NADPH fluorescence slope in test [6] is -1.8e-05 (inactive). The outcome in test [8] was “active; no signal in intestine only”.

Turning to `CCCCOC(=O)CCc1nc2ccccc2[nH]1`, in [1], the cell count was determined as 716. Further, the inhibition was -2.4% (inactive) in [1], -50.5% (inactive) in test [2], -3.97% (inactive) in [4] and 8.4% (inactive) in test [9]. Further, the nuclei count in test [2] was 195%. Also, the z-score in test [3] (setting [10]) is -0.361; in test [3] (setting [11]) it was 0.108; in [3] (setting [12]) it was 1.13. In addition, the results for the fluorescence slope in test [5] and in test [7] were -0.484 (inactive) and 0.00514 (inactive), respectively. Besides, the NADPH fluorescence slope in test [6] is -5.5e-05 (inactive). For the same compound, in test [8], the call was inactive.

As for `CCOC(=O)CNC(=O)CCCCCC(=O)NCC(=O)OCC`, the cell count in test [1] came out at 367. Further, the inhibition in [1] is -1.3% (inactive); in [2] it was -27.8% (inactive); in [4], 11.4% (inactive); in test [9], 21.4% (inactive). Further, in test [2], the nuclei count came to 132%. In addition, the z-score was -0.497 in test [3] (setting [10]), 0.819 in test [3] (setting [11]) and 0.154 in test [3] (setting [12]). The fluorescence slope in test [5] is -0.431 (inactive); in test [7] it was 0.00362 (inactive). The NADPH fluorescence slope in test [6] is -9.3e-05 (inactive). Also, the result in test [8] was inactive.

As to `CC(C)c1ccc(O)c(N)c1`, in test [1], the cell count amounted to 660. For the same compound, the inhibition in test [1] is -20.9% (inactive); in [2], -16.4% (inactive); in test [4], 22.1% (inactive); in [9], 11.1% (inactive). This compound showed a nuclei count in test [2] of 180%. Moreover, the results for the z-score in test [3] (setting [10]), in test [3] (setting [11]) and in [3] (setting [12]) were 1.39, -1.5 and 0.0534, respectively. For the same compound, the fluorescence slope in test [5] is -0.527 (inactive); in test [7] it was 0.00607 (inactive). Moreover, the NADPH fluorescence slope in test [6] is -1.2e-05 (inactive). The result in [8] was inactive.

Take `COc1cccc(C2=CC(c3ccc(N(C)C)cc3)n3nnnc3N2)c1` (centres undefined): the cell count in test [1] is 525. The inhibition in test [1] is 0.8% (inactive); in [2], 27.7% (inactive); in test [4], 9.91% (inactive); in [9] it was -6.32% (inactive). For the same compound, the nuclei count in test [2] amounted to 156%. The z-score in test [3] (setting [10]) is -0.234; in test [3] (setting [11]), 1.06; in [3] (setting [12]) it was 0.0937. Also, the fluorescence slope in test [5] was -0.33 (inactive); in test [7], 0.00494 (inactive). In addition, the NADPH fluorescence slope in test [6] was -3.6e-05 (inactive). Besides, the call in test [8] was inactive.

By inhibition is commonly meant the relative decrease from the control value, in per cent.
